In ChEMBL document CHEMBL3272220, “Central nervous system active 5-oxo-1,4,5,6,7,8-hexahydrocinnolines” (J Med Chem, 1976):
Active and inactive are the calls of the source. The calls are words filed in the database; no cut-off is given here.

Tests used:
Mus musculus [1] = assay: Toxicity in CF albino mouse assessed as tremor at 500 mg/kg, po; type: organism-based; parameters: dose 500 mg/kg, route oral; details: in vivo
Mus musculus [2] = assay: Central nervous system depressant activity in CF albino mouse assessed as induction of sedation without arousability at 500 mg/kg, po; type: functional, organism-based; parameters: dose 500 mg/kg
Procedure, shortened: (§1)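 Male CF mice got 500 mg/kg orally as a 0.2% agar suspension. Scoring was at peak drug effect on a 0-4+ scale. Scores were judged together from percentage inhibition of spontaneous motor activity, a ptotic index based on percentage eye closure, and the degree of sedation.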

Mus musculus [3] = assay: Central nervous system depressant activity in CF albino mouse assessed as eye closure rate at 500 mg/kg, po relative to control; type: functional; procedure, shortened: as §1
Mus musculus [4] = assay: Antidepressant activity in CF albino mouse assessed as potentiation of dopa-induced response at 25 mg/kg, po relative to control; type: functional
Procedure, shortened: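 Male CF mice received 25 mg/kg orally in 0.2% agar suspension. The read-out was potentiation of the Dopa response. Results were graded on a plus-scale.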

Mus musculus [5] = assay: Anticonvulsant activity in po dosed CF albino mouse assessed as protection against electroshock-induced seizure; type: functional
Procedure, shortened: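 Male CF mice were dosed orally, with the vehicle for po dosing being a 0.2% agar suspension. Protection against electroshock-induced seizures was examined at 500 mg/kg po. Activity is reported as ED50 in mg/kg po.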

Mus musculus [6] = assay: Toxicity in CF albino mouse assessed as mild convulsion at 500 mg/kg, po; type: organism-based; parameters: dose 500 mg/kg, route oral; details: in vivo
Mus musculus [7] = assay: Central nervous system depressant activity in CF albino mouse assessed as inhibition of spontaneous motor activity at 500 mg/kg, po measured within 15 mins relative to control; type: functional; details: for inhibition in vivo at 500 mg/kg: 0.25 h; procedure, shortened: as §1
Mus musculus [8] = assay: Antidepressant activity in CF albino mouse assessed as inhibition of reserpine-induced hypothermia at 25 mg/kg, po relative to control; type: functional
Procedure, shortened: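 Oral dosing was 25 mg/kg in 0.2% agar suspension to male CF mice. Antagonism of reserpine-induced hypothermia was measured and graded on a plus-scale.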

Mus musculus [9] = assay: Central nervous system depressant activity in CF albino mouse assessed as induction of sedation at 25 mg/kg, po; type: functional, organism-based; parameters: dose 25 mg/kg
Mus musculus [10] = assay: Central nervous system depressant activity in CF albino mouse assessed as induction of sedation at 500 mg/kg, po; type: functional, organism-based; parameters: dose 500 mg/kg; procedure, shortened: as §1
Mus musculus [11] = assay: Central nervous system depressant activity in po dosed CF albino mouse assessed as induction of sedation; type: functional, organism-based
Mus musculus [12] = assay: Toxicity in CF albino mouse at 500 mg/kg, po; type: organism-based; parameters: dose 500 mg/kg, route oral; details: in vivo
Mus musculus [13] = assay: Central nervous system depressant activity in CF albino mouse assessed as induction of sedation with arousability at 500 mg/kg, po; type: functional, organism-based; parameters: dose 500 mg/kg; procedure, shortened: as §1

Row | SMILES | Activity (Mus musculus [1]) | Activity (Mus musculus [2]) | Activity (Mus musculus [3]) [%] | Activity (Mus musculus [4]) [%] | ED50 (Mus musculus [5]) | Activity (Mus musculus [6]) | inhibition in vivo at 500 mg/kg (Mus musculus [7]) [%] | inhibition in vivo at 25 mg/kg (Mus musculus [8]) [%] | Activity (Mus musculus [9]) | Activity (Mus musculus [10]) | inhibition (Mus musculus [7]) | Activity (Mus musculus [11]) | Activity (Mus musculus [12]) | Activity (Mus musculus [13]) | inhibition (Mus musculus [8])
1 | CCN(CC)CCN1N=C(c2ccc(F)cc2)CC2=C1CC(C)(C)CC2=O | Toxic | inactive | 75 | 51 | 150 mg/kg | Toxic | 51 | 26 | Active |  |  |  |  |  | 
2 | CN(C)CCCN1N=C(c2ccccc2)CC2=C1CC(C)(C)CC2=O.O.[O-][Cl+3]([O-])([O-])O |  |  | 25 | 51 | 500 mg/kg |  | 1 | 26 |  | inactive |  |  |  |  | 
3 | CCN(CC)CCN1N=C(c2cc(OC)c(OC)c(OC)c2)CC2=C1CC(C)(C)CC2=O.[O-][Cl+3]([O-])([O-])O |  |  |  | 26 | inactive |  |  | 51 |  |  | inactive |  |  |  | 
4 | CC1=NNC2=C(C1)C(=O)CC(C)(C)C2 |  |  |  | 51 | inactive |  |  | 0 |  |  | inactive |  |  |  | 
5 | CCN(CC)CCN1N=C(c2ccccc2)C(C)C2=C1CC(C)(C)CC2=O.[O-][Cl+3]([O-])([O-])O (centres undefined) | Toxic |  | 25 | 26 | 400 mg/kg | Toxic | 1 | 0 |  | inactive |  |  |  |  | 
6 | CN(C)CCN1N=C(c2ccccc2)CC2=C1CC(C)(C)CC2=O.[O-][Cl+3]([O-])([O-])O | Toxic | inactive | 75 | 51 | 500 mg/kg | Toxic | 51 | 26 |  |  |  | Dose-dependent effect |  |  | 
7 | CC1(C)CC(=O)C2=C(C1)N(C(N)=O)N=C(c1ccccc1)C2 |  |  |  | 51 | inactive |  |  | 26 |  |  | inactive |  |  |  | 
8 | CC1(C)CC(=O)C(CC(=O)c2ccccc2)=C(NNC(=O)c2ccncc2)C1 |  |  | 25 | 51 | inactive |  | 1 | 51 |  | inactive |  |  |  |  | 
9 | CC1(C)CC(=O)C(CC(=O)c2ccccc2)=C(NNC(=N)N)C1 |  |  | 25 | 51 | inactive |  | 1 | 76 |  | inactive |  |  |  |  | 
10 | CC1(C)CC(=O)C2=C(C1)NN=C(c1ccccc1)C2 |  |  |  | 26 | inactive |  |  | 26 |  |  | inactive |  |  |  | 
11 | CCN(CC)CCN1N=C(c2ccccc2)CC2=C1CCCC2=O.[O-][Cl+3]([O-])([O-])O |  |  |  | 51 | 200 mg/kg |  |  | 26 |  |  | inactive |  | Toxic |  | 
12 | CC1(C)CC(=O)C2=C(C1)N(c1ccccc1)N=C(c1ccccc1)C2 |  |  |  | 0 | inactive |  |  | 26 |  |  | inactive |  |  |  | 
13 | CC1(C)CC(=O)C2=C(C1)N(CCO)N=C(c1ccccc1)C2.Cc1ccc(S(=O)(=O)O)cc1 |  |  | 25 | 51 | inactive |  | 1 | 26 |  | inactive |  |  |  |  | 
14 | CN(C)CCN1N=C(c2ccc(Br)cc2)CC2=C1CC(C)(C)CC2=O.[O-][Cl+3]([O-])([O-])O |  |  | 75 | 51 | 100 mg/kg |  | 51 |  |  |  |  |  |  | Active | inactive
15 | CN(C)CCN/N=C1/CC(C)(C)CC2=C1CC(c1ccccc1)=NN2CCN(C)C |  |  |  |  | inactive |  |  |  |  |  | inactive |  |  |  | 
16 | CCN(CC)CCn1nc(C)c(=O)c2c1CC(C)(C)CC2=O |  |  |  | 26 | inactive |  |  | 51 |  |  | inactive |  |  |  | 
17 | CCN(CC)CCN1N=C(c2ccccc2)CC2=C1CC(C)(C)CC2=O.[O-][Cl+3]([O-])([O-])O | Toxic |  | 50 | 51 | 225 mg/kg | Toxic | 26 | 26 |  | Active |  |  |  |  | 
18 | CC1(C)CC(=O)C(CC(=O)c2ccccc2)=C(NNc2ccncc2)C1 |  |  | 25 | 51 | inactive |  | 1 | 76 |  | inactive |  |  |  |  | 
19 | CCN(CC)CCN1N=C(c2ccc(OC)cc2)CC2=C1CC(C)(C)CC2=O.[O-][Cl+3]([O-])([O-])O |  |  | 25 | 26 | 300 mg/kg |  | 1 | 0 |  | inactive |  |  |  |  | 
20 | CC1(C)CC(=O)c2cc(-c3ccccc3)nnc2C1 | Toxic |  | 25 | 26 | 500 mg/kg | Toxic | 1 | 26 |  | inactive |  |  |  |  | 
21 | CC1(C)CC(=O)C2=C(C1)N(CCN1CCNCC1)N=C(c1ccc(Br)cc1)C2.Cl.O |  |  | 50 | 0 | inactive |  | 26 | 26 |  | Active |  |  |  |  | 
22 | CCN(CC)CCN1N=C(c2ccc(Br)cc2)CC2=C1CC(C)(C)CC2=O | Toxic |  | 50 | 26 | 100 mg/kg | Toxic | 26 | 26 |  | Active |  |  |  |  | 
23 | CC1(C)CC(=O)C2=C(C1)N(CCN1CCNCC1)N=C(c1ccc(F)cc1)C2.Cc1ccc(S(=O)(=O)O)cc1.O |  |  |  | 51 | inactive |  |  | 26 |  |  | inactive |  |  |  | 
24 | CCOC(=O)NNC1=C(CC(=O)c2ccccc2)C(=O)CC(C)(C)C1 |  |  | 25 | 26 | inactive |  | 1 | 51 |  | inactive |  |  |  |  | 
25 | CN1N=C(c2ccccc2)CC2=C1CC(C)(C)CC2=O |  |  |  | 26 | inactive |  |  | 51 |  |  | inactive |  |  |  | 
26 | CN(C)CCN1N=C(c2ccc(F)cc2)CC2=C1CC(C)(C)CC2=O.O.O=C(O)C(=O)O | Toxic |  |  | 26 | inactive | Toxic |  | 26 |  |  | inactive |  |  |  | 
